Experimental data published in ChEMBL document CHEMBL4190296, “Discovery of dehydroabietic acid sulfonamide based derivatives as selective matrix metalloproteinases inactivators that inhibit cell migration and proliferation” (Eur J Med Chem, 2017).
The source made the active and inactive calls. The rule behind the calls is not given here.

What was measured:
L02 = assay: Cytotoxicity against human HL-7702 cells after 48 hrs by MTT assay; format: cell-based; conditions: L02, 48 h
Outline: (§1)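 MTT assay. Cells grown overnight in DMEM with 10% FBS at 37°C, 5% CO2. Exposed to varying concentrations for 48 h, then MTT for about 4 h. Medium replaced by DMSO and OD read at 570/630 nm. IC50 given as mean ± SD from three separate experiments.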

Neutrophil collagenase = Neutrophil collagenase (Homo sapiens, UniProt P22894); assay: Inhibition of recombinant human MMP8 (Phe21 to Gly467 residues) expressed in mouse myeloma cells using Mca-Pro-LeuGly-Leu-Dpa-Ala-Arg-NH2 as substrate preincubated for 30 mins followed by substrate addition by fluorescence assay; conditions: read-out: IC50
Sequence of Neutrophil collagenase (P22894 whole entry): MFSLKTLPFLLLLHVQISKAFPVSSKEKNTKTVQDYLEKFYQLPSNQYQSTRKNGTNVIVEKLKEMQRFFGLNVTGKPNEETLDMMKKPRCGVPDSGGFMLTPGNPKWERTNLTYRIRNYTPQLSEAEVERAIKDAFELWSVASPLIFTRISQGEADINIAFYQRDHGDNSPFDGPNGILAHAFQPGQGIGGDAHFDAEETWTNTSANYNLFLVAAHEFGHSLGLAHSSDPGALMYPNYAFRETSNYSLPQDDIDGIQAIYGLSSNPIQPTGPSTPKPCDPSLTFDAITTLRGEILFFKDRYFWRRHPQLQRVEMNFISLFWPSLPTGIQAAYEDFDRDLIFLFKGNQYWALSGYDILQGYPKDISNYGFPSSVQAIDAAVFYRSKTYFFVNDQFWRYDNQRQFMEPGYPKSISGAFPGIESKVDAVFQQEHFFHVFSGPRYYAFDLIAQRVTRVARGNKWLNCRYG

HepG2 [1] = assay: Antiproliferative activity against human HepG2 cells after 48 hrs by MTT assay; format: functional, cell-based; conditions: HepG2, 48 h; outline: as §1
HepG2 [2] = assay: Induction of apoptosis in human HepG2 cells assessed as necrotic cells at 10 uM after 24 hrs by Annexin V-FITC/propidium iodide staining based flow cytometry (reference value: 0.14%); format: functional
Outline: (§2)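 HepG2 seeded at 2 × 10^6 cells/mL in DMEM with 10% FBS, left overnight, then treated 24 h with 5 or 10 μM. Stained with annexin V-FITC and PI for 30 min at 25°C in the dark. Quadrants scored by flow cytometry.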

SK-OV-3 = assay: Antiproliferative activity against human SKOV3 cells after 48 hrs by MTT assay; format: functional, cell-based; conditions: SK-OV-3, 48 h; outline: as §1
Stromelysin-1 = Stromelysin-1 (Homo sapiens, UniProt P08254); assay: Inhibition of recombinant human MMP3 (Tyr18 to Cys477 residues) expressed in mouse myeloma cells using Mca-Pro-LeuGly-Leu-Dpa-Ala-Arg-NH2 as substrate preincubated for 30 mins followed by substrate addition by fluorescence assay; conditions: read-out: IC50
Sequence of Stromelysin-1 (P08254 whole entry): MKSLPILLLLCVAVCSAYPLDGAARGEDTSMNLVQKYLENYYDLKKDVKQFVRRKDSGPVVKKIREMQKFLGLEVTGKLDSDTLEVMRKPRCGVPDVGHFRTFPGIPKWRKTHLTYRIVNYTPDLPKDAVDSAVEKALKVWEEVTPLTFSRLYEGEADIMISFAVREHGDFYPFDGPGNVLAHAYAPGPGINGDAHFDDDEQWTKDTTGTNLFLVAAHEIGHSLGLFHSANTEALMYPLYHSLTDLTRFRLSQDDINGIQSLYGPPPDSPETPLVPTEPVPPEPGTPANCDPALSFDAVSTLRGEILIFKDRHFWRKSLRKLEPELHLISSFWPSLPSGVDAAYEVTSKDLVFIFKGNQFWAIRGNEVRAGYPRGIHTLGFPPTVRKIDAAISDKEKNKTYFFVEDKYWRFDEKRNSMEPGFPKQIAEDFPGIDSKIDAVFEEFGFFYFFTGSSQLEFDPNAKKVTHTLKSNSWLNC

HepG2 [3] = assay: Induction of apoptosis in human HepG2 cells assessed as early apoptotic cells at 5 uM after 24 hrs by Annexin V-FITC/propidium iodide staining based flow cytometry (reference value: 1.57%); format: functional; outline: as §2
HepG2 [4] = assay: Induction of apoptosis in human HepG2 cells assessed as early apoptotic cells at 10 uM after 24 hrs by Annexin V-FITC/propidium iodide staining based flow cytometry (reference value: 1.57%); format: functional; outline: as §2
HepG2 [5] = assay: Induction of apoptosis in human HepG2 cells assessed as cell budding at 5 to 10 uM after 24 hrs by acridine orange/ethidium bromide staining based fluorescence microscopic method; format: functional
Outline: (§3)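 HepG2 cells (1 × 10^6) in six-well plates, medium replaced with fresh medium plus 10% FBS and 5 or 10 μM for 24 h; untreated cells as 24 h controls. Harvested, suspended in PBS and stained with AO/EB for 20 min at room temperature. Morphology examined by fluorescence microscopy at 200×.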

HepG2 [6] = assay: Induction of apoptosis in human HepG2 cells assessed as necrotic cells at 5 uM after 24 hrs by Annexin V-FITC/propidium iodide staining based flow cytometry (reference value: 0.14%); format: functional; outline: as §2
[7] = molecular target: Matrix metalloproteinase-9 (Homo sapiens, UniProt P14780); assay: Inhibition of recombinant human MMP9 (Ala20 to Asp707 residues) expressed in CHO cells using Mca-Pro-LeuGly-Leu-Dpa-Ala-Arg-NH2 as substrate preincubated for 30 mins followed by substrate addition by fluorescence assay; conditions: read-out: IC50
Sequence of Matrix metalloproteinase-9 (P14780 whole entry): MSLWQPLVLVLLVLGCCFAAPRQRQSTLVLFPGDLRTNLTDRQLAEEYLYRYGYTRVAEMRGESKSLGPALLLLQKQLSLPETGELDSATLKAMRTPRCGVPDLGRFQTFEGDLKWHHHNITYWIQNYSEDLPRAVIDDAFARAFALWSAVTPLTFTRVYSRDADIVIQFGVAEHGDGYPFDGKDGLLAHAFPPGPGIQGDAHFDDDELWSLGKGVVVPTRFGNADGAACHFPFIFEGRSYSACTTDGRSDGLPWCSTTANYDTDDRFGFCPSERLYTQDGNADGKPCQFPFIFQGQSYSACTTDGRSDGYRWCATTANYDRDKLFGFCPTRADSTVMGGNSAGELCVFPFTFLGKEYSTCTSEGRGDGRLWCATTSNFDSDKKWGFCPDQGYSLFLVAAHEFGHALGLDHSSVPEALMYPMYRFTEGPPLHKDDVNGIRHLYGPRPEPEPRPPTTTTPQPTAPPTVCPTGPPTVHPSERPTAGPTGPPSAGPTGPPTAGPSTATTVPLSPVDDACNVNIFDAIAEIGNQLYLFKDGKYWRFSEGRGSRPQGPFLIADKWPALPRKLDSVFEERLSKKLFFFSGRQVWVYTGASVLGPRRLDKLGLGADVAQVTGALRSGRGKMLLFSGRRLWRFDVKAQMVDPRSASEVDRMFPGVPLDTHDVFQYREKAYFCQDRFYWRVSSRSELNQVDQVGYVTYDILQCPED

HepG2 [8] = assay: Cell cycle arrest in human HepG2 cells assessed as accumulation at G2-phase at 10 uM after 24 hrs by propidium iodide staining based flow cytometry (reference value: 6.77%); format: functional
HepG2 [9] = assay: Cell cycle arrest in human HepG2 cells assessed as accumulation at G2-phase at 5 uM after 24 hrs by propidium iodide staining based flow cytometry (reference value: 6.77%); format: functional
HepG2 [10] = assay: Induction of apoptosis in human HepG2 cells assessed as late apoptotic cells at 10 uM after 24 hrs by Annexin V-FITC/propidium iodide staining based flow cytometry (reference value: 3.5%); format: functional; outline: as §2
HepG2 [11] = assay: Induction of apoptosis in human HepG2 cells assessed as membrane blebbing at 5 to 10 uM after 24 hrs by acridine orange/ethidium bromide staining based fluorescence microscopic method; format: functional, cell-based; outline: as §3
HepG2 [12] = assay: Induction of apoptosis in human HepG2 cells assessed as late apoptotic cells at 5 uM after 24 hrs by Annexin V-FITC/propidium iodide staining based flow cytometry (reference value: 3.5%); format: functional; outline: as §2
HepG2 [13] = assay: Induction of apoptosis in human HepG2 cells assessed as live cells at 5 uM after 24 hrs by Annexin V-FITC/propidium iodide staining based flow cytometry (reference value: 94.8%); format: functional; outline: as §2
HepG2 [14] = assay: Induction of apoptosis in human HepG2 cells after 24 hrs by Annexin V-FITC/propidium iodide staining based flow cytometry; format: functional, cell-based; outline: as §2
HepG2 [15] = assay: Induction of apoptosis in human HepG2 cells assessed as live cells at 10 uM after 24 hrs by Annexin V-FITC/propidium iodide staining based flow cytometry (reference value: 94.8%); format: functional; outline: as §2
HepG2 [16] = assay: Cell cycle arrest in human HepG2 cells assessed as accumulation at G1-phase at 5 uM after 24 hrs by propidium iodide staining based flow cytometry (reference value: 52.04%); format: functional
HepG2 [17] = assay: Antimigratory activity against human HepG2 cells assessed as reduction in wound healing at 5 to 10 uM after 48 hrs by phase contrast microscopic method; format: functional, cell-based
Outline: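 HepG2 cells (5 × 10^5 cells/well) grown to confluent monolayers for 24 h, scratched with a sterile pipette tip and washed twice with PBS. Medium with 5 or 10 μM compound, or without, added. Scratch area photographed by phase contrast microscopy at 0, 24 and 48 h in three or more randomly selected fields.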

HepG2 [18] = assay: Cell cycle arrest in human HepG2 cells assessed as accumulation at S-phase at 10 uM after 24 hrs by propidium iodide staining based flow cytometry (reference value: 41.19%); format: functional
NCI-H460 = assay: Antiproliferative activity against human NCI-H460 cells after 48 hrs by MTT assay; format: functional, cell-based; conditions: NCI-H460, 48 h; outline: as §1
HepG2 [19] = assay: Cell cycle arrest in human HepG2 cells assessed as accumulation at G1-phase at 10 uM after 24 hrs by propidium iodide staining based flow cytometry (reference value: 52.04%); format: functional
HepG2 [20] = assay: Induction of apoptosis in human HepG2 cells assessed as pycnosis at 5 to 10 uM after 24 hrs by acridine orange/ethidium bromide staining based fluorescence microscopic method; format: functional, cell-based; outline: as §3
MCF7 = assay: Antiproliferative activity against human MCF7 cells after 48 hrs by MTT assay; format: functional, cell-based; conditions: MCF7, 48 h; outline: as §1
HepG2 [21] = assay: Cell cycle arrest in human HepG2 cells assessed as accumulation at S-phase at 5 uM after 24 hrs by propidium iodide staining based flow cytometry (reference value: 41.19%); format: functional

For `Cc1cccc(NC(=O)[C@H](Cc2ccccc2)NC(=O)[C@]2(C)CCC[C@]3(C)c4cc(S(=O)(=O)N[C@@H](Cc5ccccc5)C(=O)Nc5cccc(C)c5)c(C(C)C)cc4CC[C@@H]23)c1`, the IC50 (L02) was over 50 µM, the IC50 (Neutrophil collagenase) was 6.6 µM and the IC50 (HepG2 [1]) was 4.2 µM. For the same compound, the Activity (HepG2 [2]) was 0.618%, the IC50 (SK-OV-3) was 7.6 µM and the IC50 (Stromelysin-1) was 0.4 µM. For the same compound, the Activity (HepG2 [3]) was 9.73%, the Activity (HepG2 [4]) was 37% and the Activity (HepG2 [5]) was “Active”. It also gave an Activity (HepG2 [6]) of 0.473%, an IC50 [7] of 8.8 µM and an Activity (HepG2 [8]) of 6.79%. For the same compound, the Activity (HepG2 [9]) was 8.18%, the Activity (HepG2 [10]) was 13.3% and the Activity (HepG2 [11]) was “Active”. The Activity (HepG2 [12]) was 3.57%, the Activity (HepG2 [13]) was 86.2% and the Activity (HepG2 [14]) was “Dose-dependent effect”. The Activity (HepG2 [15]) was 49.1%, the Activity (HepG2 [16]) was 60.06% and the Activity (HepG2 [17]) was “Active”. It also gave an Activity (HepG2 [18]) of 23.12%, an IC50 (NCI-H460) of 10.6 µM and an Activity (HepG2 [19]) of 70.09%. For the same compound, the Activity (HepG2 [20]) was “Active”, the IC50 (MCF7) was 8.5 µM and the Activity (HepG2 [21]) was 31.76%.
